Experimental data from ChEMBL document CHEMBL5344428, “Discovery, Crystallographic Studies, and Mechanistic Investigations of Novel Phenylalanine Derivatives Bearing a Quinazolin-4-one Scaffold as Potent HIV Capsid Modulators” (J Med Chem, 2023).

What was measured:
[1] = Selectivity index, ratio of CC50 for cytotoxicity against human MT4 cells to EC50 for antiviral activity against HIV1 IIIB infected in human MT4 cells; type: toxicity, cell-based; settings: read-out: Ratio CC50/EC50
Method in brief: (§1)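 SI is CC50 divided by EC50. CC50 comes from MTT viability of uninfected MT-4 cells. EC50 comes from MTT-read protection of MT-4 cells infected with HIV-1 IIIB or HIV-2 ROD. Each value was run in at least triplicate.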

[2] = Cytotoxicity against human MT4 cells assessed as reduction in cell viability incubated for 5 days by MTT assay; type: toxicity, cell-based; settings: MT4 cells, time 5 day
Method in brief: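 Uninfected MT-4 cells were exposed to compound, and viability was read by the MTT method. […] Each value was run in at least triplicate and averaged from at least three independent experiments.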

[3] = Selectivity index, ratio of CC50 for cytotoxicity against human MT4 cells to EC50 for antiviral activity against HIV2 ROD infected in human MT4 cells; type: toxicity, cell-based; settings: read-out: Ratio CC50/EC50; method in brief: as §1
[4] = system: Human immunodeficiency virus 2; assay: Antiviral activity against HIV2 ROD infected in human MT4 cells assessed as reduction in virus induced cytopathic effect measured after 5 days by MTT assay; type: functional, organism-based; settings: Human immunodeficiency virus 2, ROD, MT4, 120 h
Method in brief: (§2)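 MT-4 cells were infected with HIV-1 IIIB or HIV-2 ROD, and cell viability was read by MTT. […] Each value was run in at least triplicate and averaged from at least three independent experiments.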

[5] = Selectivity ratio of EC50 for antiviral activity against HIV1 IIIB infected in human MT4 cells to EC50 for antiviral activity against HIV2 ROD infected in human MT4 cells; type: toxicity, cell-based
Method in brief: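 Ratio is EC50 against HIV-1 IIIB divided by EC50 against HIV-2 ROD. Both EC50 values come from MTT-read protection of infected MT-4 cells.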

[6] = system: Human immunodeficiency virus 1; assay: Antiviral activity against HIV1 IIIB infected in human MT4 cells assessed as reduction in virus induced cytopathic effect measured after 5 days by MTT assay; type: functional, organism-based; settings: Human immunodeficiency virus 1, IIIB, MT4, 120 h; method in brief: as §2

Structure (SMILES): COc1ccc(N(C)C(=O)[C@H](Cc2ccccc2)NC(=O)CN2CCN(C(=O)c3ccc(NC(=O)C(F)(F)F)cc3)CC2=O)cc1
- selectivity ratio [1]: > 1.24
- CC50 at 120 h [2]: > 195 µM
- selectivity ratio [3]: > 13.1
- EC50 [4]: 15 µM
- Ratio EC50 [5]: 10.54

Structure (SMILES): COc1ccc(N(C)C(=O)[C@H](Cc2cc(F)cc(F)c2)NC(=O)CN(C(=O)Cc2ccc(B3OC(C)(C)C(C)(C)O3)cc2)C2CC2)cc1
- selectivity ratio [1]: 17
- EC50 [6]: 5.18 µM
- CC50 at 120 h [2]: 89 µM
- selectivity ratio [3]: 9
- EC50 [4]: 9.71 µM
- Ratio EC50 [5]: 0.53

Structure (SMILES): COc1ccc(-n2c(SCC#N)nnc2[C@H](Cc2ccccc2)NC(=O)Cc2c(C)[nH]c3ccccc23)cc1
- selectivity ratio [1]: 163
- EC50 [6]: 0.59 µM
- selectivity ratio [3]: 36
- EC50 [4]: 2.69 µM
- Ratio EC50 [5]: 0.22

Structure (SMILES): COc1ccc(N(C)C(=O)[C@H](Cc2ccccc2)NC(=O)CN2CCN(C(=O)Cc3c[nH]c4ccc(O)cc34)CC2=O)cc1
- selectivity ratio [1]: > 1.06
- CC50 at 120 h [2]: > 209 µM
- selectivity ratio [3]: > 1.12
- Ratio EC50 [5]: 1.06

Structure (SMILES): COc1ccc(N(C)C(=O)[C@H](Cc2cc(F)cc(F)c2)NC(=O)CN(Cc2ccccc2)C(=O)Cc2ccc3ccccc3c2)cc1
- selectivity ratio [1]: < 1
- CC50 at 120 h [2]: 176 µM
- selectivity ratio [3]: < 1
- EC50 [4]: > 18.9 µM

Structure (SMILES): COc1ccc(N(C)C(=O)[C@H](Cc2ccccc2)NC(=O)CN2CCN(C(=O)c3ccc(NS(C)(=O)=O)cc3)CC2=O)cc1
- selectivity ratio [1]: > 1.05
- CC50 at 120 h [2]: > 201 µM
- Ratio EC50 [5]: < 0.96

Structure (SMILES): COc1ccc(-n2c(SCCC3CCCCC3)nnc2[C@H](Cc2ccccc2)NC(=O)Cc2c(C)[nH]c3ccccc23)cc1
- CC50 at 120 h [2]: > 206 µM

Structure (SMILES): COc1ccc(N(C)C(=O)[C@H](Cc2cc(F)cc(F)c2)NC(=O)CN(Cc2ccc(F)cc2)C(=O)Cc2c(C)[nH]c3ccccc23)cc1
- selectivity ratio [1]: 8
- EC50 [6]: 2.79 µM
- CC50 at 120 h [2]: 22.6 µM
- EC50 [4]: > 22.6 µM
- Ratio EC50 [5]: < 0.12

Structure (SMILES): COc1ccc(-n2c(SCc3cccnc3)nnc2[C@H](Cc2ccccc2)NC(=O)Cc2c(C)[nH]c3ccccc23)cc1
- selectivity ratio [1]: 8
- EC50 [6]: 2.99 µM
- CC50 at 120 h [2]: 24 µM
- EC50 [4]: > 7.81 µM
- Ratio EC50 [5]: < 0.38

Structure (SMILES): COc1ccc(N(C)C(=O)[C@H](Cc2cc(F)cc(F)c2)NC(=O)CN(Cc2ccc(F)cc2)C(=O)Cc2cccc3ccccc23)cc1
- CC50 at 120 h [2]: > 191 µM
- selectivity ratio [3]: > 33
- EC50 [4]: 5.87 µM
- Ratio EC50 [5]: > 32.6

Structure (SMILES): COc1ccc(-n2c(SCCN(C)C)nnc2[C@H](Cc2ccccc2)NC(=O)Cc2c(C)[nH]c3ccccc23)cc1
- selectivity ratio [1]: 27
- EC50 [6]: 0.85 µM
- EC50 [4]: > 22.9 µM
- Ratio EC50 [5]: < 0.04

Structure (SMILES): COc1ccc(N(C)C(=O)[C@H](Cc2cc(F)cc(F)c2)NC(=O)CN(CC2CCCCC2)C(=O)Cc2c[nH]c3ccc(Br)cc23)cc1
- selectivity ratio [1]: < 1
- EC50 [6]: > 17.6 µM
- CC50 at 120 h [2]: 17.6 µM
- selectivity ratio [3]: < 1
- EC50 [4]: > 17.6 µM

Structure (SMILES): COC(=O)C(C)(C)Sc1nnc([C@H](Cc2ccccc2)NC(=O)Cc2c(C)[nH]c3ccccc23)n1-c1ccc(OC)cc1
- selectivity ratio [1]: 8
- EC50 [6]: 2.88 µM
- CC50 at 120 h [2]: 22.6 µM
- EC50 [4]: > 22.6 µM
- Ratio EC50 [5]: 0.13

Structure (SMILES): COc1ccc(-n2c(SCc3ccc(B(O)O)cc3)nnc2[C@H](Cc2ccccc2)NC(=O)Cc2c(C)[nH]c3ccccc23)cc1
- selectivity ratio [1]: 8
- EC50 [6]: 2.71 µM
- CC50 at 120 h [2]: 20.8 µM
- EC50 [4]: > 20.8 µM
- Ratio EC50 [5]: < 0.13

Structure (SMILES): COc1ccc(N(C)C(=O)[C@H](Cc2cc(F)cc(F)c2)NC(=O)CN2CCN(C(=O)c3ccc(NS(C)(=O)=O)cc3)CC2=O)cc1
- selectivity ratio [1]: > 1.18
- CC50 at 120 h [2]: > 190 µM
- selectivity ratio [3]: > 1.04
- Ratio EC50 [5]: 0.88

Structure (SMILES): COc1ccc(N(C)C(=O)[C@H](Cc2cc(F)cc(F)c2)NC(=O)CN(Cc2ccc(C#N)cc2)C(=O)Cc2cccc3ccccc23)cc1
- EC50 [6]: > 189 µM
- CC50 at 120 h [2]: > 189 µM
- selectivity ratio [3]: > 82
- EC50 [4]: 2.3 µM
- Ratio EC50 [5]: 82.32

Structure (SMILES): COc1ccc(N(C)C(=O)[C@H](Cc2cc(F)cc(F)c2)NC(=O)CN2CCN(C(=O)Cc3c[nH]c4ccc(O)cc34)CC2=O)cc1
- selectivity ratio [1]: < 1
- CC50 at 120 h [2]: 132 µM
- selectivity ratio [3]: 2.65
- EC50 [4]: 49.6 µM

Structure (SMILES): COc1ccc(N(C)C(=O)[C@H](Cc2ccccc2)NC(=O)Cn2ccc(NC(=O)c3ccc(Br)cc3)cc2=O)cc1
- EC50 [6]: > 23.5 µM
- CC50 at 120 h [2]: 23.5 µM
- EC50 [4]: > 23.5 µM
